ChEMBL document CHEMBL1153436, “2-Pyridyl P1'-substituted symmetry-based human immunodeficiency virus protease inhibitors (A-792611 and A-790742) with potential for convenient dosing and reduced side effects” (J Med Chem, 2009)
≈ marks a conversion by molar mass, not a printed value.

Assays:
Serum [1] = test: Drug level in Gunn rat serum at 100 mg/kg coadministered with ritonavir measured on day 2; type: ADME, organism-based; parameters: dose 100 mg/kg; conditions: in vivo
Outline: (§1)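 Gunn rats (n = 8-10 per arm) dosed orally with compound in 5% ethanol/95% propylene glycol with p-toluenesulfonic acid, together with 50 mg/kg RTV. Plasma was sampled 4 h after the first and second doses. Drug was measured by HPLC and bilirubin […]. Change in bilirubin (mg/dL) reported as mean with SD.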

[2] = system: Human immunodeficiency virus 1; test: Antiviral activity against HIV1 bearing protease gene with A17 mutation infected in human MT4 cells after 5 days by MTT assay; type: functional, organism-based; conditions: Human immunodeficiency virus 1, MT4, 120 h
Outline: (§2)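 HIV-1 A17 mutant clone carrying protease mutations L10F, V32I, M46I, I47V, Q58E and I84V, generated by in vitro serial passage under LPV/RTV. EC50 was determined in MT-4 cells. Wild-type reference strain was HIV-1 pNL4-3.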

[3] = system: Human immunodeficiency virus 1; test: Antiviral activity against wild-type HIV1 pNL4-3 infected in human MT4 cells after 5 days by MTT assay; type: functional, organism-based; conditions: Human immunodeficiency virus 1, MT4, 120 h
[4] = system: Human immunodeficiency virus 1; test: Fold resistance, ratio of EC50 for HIV1 bearing protease gene with A17 mutation to EC50 for wild-type HIV1 pNL4-3; type: functional; outline: as §2
Rattus norvegicus [5] = test: Toxicity in Gunn rat assessed as unconjugated-bilirubin level at 100 mg/kg coadministered with ritonavir measured on day 2; type: organism-based; parameters: dose 100 mg/kg; conditions: in vivo; outline: as §1
[6] = system: Human immunodeficiency virus 1; test: Antiviral activity against wild-type HIV1 pNL4-3 infected in human MT4 cells after 5 days by MTT assay in presence of 50% human serum; type: functional, organism-based; conditions: Human immunodeficiency virus 1, MT4, 120 h
Serum [7] = test: Drug level in Gunn rat serum at 100 mg/kg coadministered with ritonavir measured on day 1; type: ADME, organism-based; parameters: dose 100 mg/kg; conditions: in vivo; outline: as §1
Rattus norvegicus [8] = test: Toxicity in po dosed Gunn rat assessed as hyperbilirubinemia; type: organism-based; conditions: in vivo; outline: as §1
Rattus norvegicus [9] = test: Toxicity in Gunn rat assessed as unconjugated-bilirubin level at 100 mg/kg coadministered with ritonavir measured on day 1; type: organism-based; parameters: dose 100 mg/kg; conditions: in vivo; outline: as §1
[10] = AUC in dog at 5 mg/kg, po coadministered with 2.5 mg/kg ritonavir; type: ADME, organism-based, Canis lupus familiaris; conditions: plasma
Outline: (§3)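 Male and female beagle dogs (n = 3) given oral gavage doses formulated as 5 mg/mL solutions in 5% dextrose with 20% ethanol, 30% propylene glycol and methanesulfonic acid, alone or with RTV (2.5 or 5 mg/kg). Plasma was taken at 12 time points over 12 h, extracted with ethyl acetate/hexane and analysed by reversed-phase HPLC with internal standard. AUC in µg·h/mL; Cmax and C12h in µg/mL.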

[11] = Concentration of drug after 12 hrs in dog at 5 mg/kg, po coadministered with 5 mg/kg ritonavir; type: ADME, organism-based, Canis lupus familiaris; conditions: in vivo, read-out: Drug uptake; outline: as §3
Cytochrome P450 2C19 = Cytochrome P450 2C19 (Homo sapiens, UniProt P33261); test: Inhibition of CYP2C19 assessed as S-mephenytion hydroxylation; type: ADME
Outline: (§4)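 CYP inhibition in vitro, with probe reactions of phenacetin O-deethylation (CYP1A2), tolbutamide hydroxylation (CYP2C9), S-mephenytoin hydroxylation (CYP2C19) and dextromethorphan O-demethylation (CYP2D6). Reported as IC50 in µM.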

[12] = Cmax in dog at 5 mg/kg, po coadministered with 2.5 mg/kg ritonavir; type: ADME, organism-based, Canis lupus familiaris; parameters: dose 5 mg/kg, route oral; conditions: in vivo; outline: as §3
Cytochrome P450 1A2 = target: T1, Cytochrome P450 1A2 (Homo sapiens, UniProt P05177); test: Inhibition of CYP1A2 assessed as phenacetin O-deethylation; type: ADME; outline: as §4
T1 sequence (P05177 whole entry): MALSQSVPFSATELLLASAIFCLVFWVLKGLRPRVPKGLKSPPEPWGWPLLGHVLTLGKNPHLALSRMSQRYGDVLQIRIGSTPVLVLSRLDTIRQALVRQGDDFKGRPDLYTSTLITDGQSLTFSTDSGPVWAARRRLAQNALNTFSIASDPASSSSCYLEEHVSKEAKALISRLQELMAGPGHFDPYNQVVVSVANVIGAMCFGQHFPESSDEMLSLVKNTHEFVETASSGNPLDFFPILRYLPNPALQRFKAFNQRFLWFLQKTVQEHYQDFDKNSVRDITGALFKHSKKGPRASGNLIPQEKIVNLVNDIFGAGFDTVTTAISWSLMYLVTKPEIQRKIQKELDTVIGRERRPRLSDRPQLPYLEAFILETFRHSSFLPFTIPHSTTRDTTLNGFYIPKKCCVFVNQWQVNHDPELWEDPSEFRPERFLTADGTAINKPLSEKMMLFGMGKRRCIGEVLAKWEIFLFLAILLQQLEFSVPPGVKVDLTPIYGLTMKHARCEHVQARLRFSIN

Cytochrome P450 3A4 = Cytochrome P450 3A4 (Homo sapiens, UniProt P08684); test: Inhibition of CYP3A4 assessed as midazolam 1'- hydroxylation; type: ADME
Outline: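 CYP3A4 inhibition was measured as midazolam 1′-hydroxylation and expressed as Ki in nM.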

[13] = Clearance in Sprague-Dawley rat at 5 mg/kg, iv; type: ADME, organism-based; parameters: dose 5 mg/kg, route intravenous; conditions: in vivo
Outline: (§5)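 Male Sprague-Dawley-derived rats (n = 3) dosed iv or by oral gavage with 5 mg/mL solutions in 5% dextrose containing 20% ethanol, 30% propylene glycol and methanesulfonic acid equivalents. Plasma was sampled at 10 time points over 8 h, extracted into ethyl acetate/hexane and analysed by reversed-phase HPLC with internal standard. AUC in µg·h/mL.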

Cytochrome P450 2C9 = Cytochrome P450 2C9 (Homo sapiens, UniProt P11712); test: Inhibition of CYP2C9 assessed as Tolbutamide hydroxylation; type: ADME; outline: as §4
[14] = AUC in dog at 5 mg/kg, po coadministered with 5 mg/kg ritonavir; type: ADME, organism-based, Canis lupus familiaris; conditions: plasma; outline: as §3
[15] = Half life in Sprague-Dawley rat at 5 mg/kg, iv; type: ADME, organism-based; parameters: dose 5 mg/kg, route intravenous; conditions: in vivo; outline: as §5
[16] = Cmax in dog at 5 mg/kg, po coadministered with 5 mg/kg ritonavir; type: ADME, organism-based, Canis lupus familiaris; parameters: dose 5 mg/kg, route oral; conditions: in vivo; outline: as §3
[17] = Inhibition of human pepsin
[18] = Cmax in dog at 5 mg/kg, po; type: ADME, organism-based, Canis lupus familiaris; parameters: dose 5 mg/kg, route oral; conditions: in vivo; outline: as §3
[19] = Oral bioavailability in Sprague-Dawley rat at 5 mg/kg; type: ADME, organism-based; conditions: in vivo; outline: as §5
Cytochrome P450 2D6 = Cytochrome P450 2D6 (Homo sapiens, UniProt P10635); test: Inhibition of CYP2D6 assessed as dextromethorphan O-demethylation; type: ADME; outline: as §4
[20] = AUC in Sprague-Dawley rat at 5 mg/kg, po in presence of ritonavir; type: ADME, organism-based; parameters: dose 5 mg/kg, route oral; conditions: plasma; outline: as §5
[21] = AUC in Sprague-Dawley rat at 5 mg/kg, po; type: ADME, organism-based; parameters: dose 5 mg/kg, route oral; conditions: plasma; outline: as §5
[22] = system: Human immunodeficiency virus 1; test: Antiviral activity against HIV1 bearing protease gene with B26 mutation infected in human MT4 cells after 5 days by MTT assay; type: functional, organism-based; conditions: Human immunodeficiency virus 1, MT4, 120 h
[23] = Solubility at pH 7.4; type: physicochemical; conditions: buffer
Outline: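 Solubility measured in µg/mL at pH 7.4 and 25 °C.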

[24] = Concentration of drug after 12 hrs in dog at 5 mg/kg, po coadministered with 2.5 mg/kg ritonavir; type: ADME, organism-based, Canis lupus familiaris; conditions: in vivo, read-out: Drug uptake; outline: as §3
Renin = target: T2, Renin (Homo sapiens, UniProt P00797); test: Inhibition of renin
T2 sequence (P00797 whole entry): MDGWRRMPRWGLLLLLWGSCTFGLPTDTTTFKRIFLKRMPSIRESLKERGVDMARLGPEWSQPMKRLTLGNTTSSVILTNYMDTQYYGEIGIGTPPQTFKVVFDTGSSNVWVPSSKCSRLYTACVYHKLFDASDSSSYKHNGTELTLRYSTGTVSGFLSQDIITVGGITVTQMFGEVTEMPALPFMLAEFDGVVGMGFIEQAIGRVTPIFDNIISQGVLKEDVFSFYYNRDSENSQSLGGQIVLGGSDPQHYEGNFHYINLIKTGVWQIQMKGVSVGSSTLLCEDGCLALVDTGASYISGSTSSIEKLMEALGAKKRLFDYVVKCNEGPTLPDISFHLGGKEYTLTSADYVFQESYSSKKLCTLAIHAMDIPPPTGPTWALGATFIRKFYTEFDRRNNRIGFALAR

Rattus norvegicus [25] = test: Toxicity in Gunn rat assessed as unconjugated-bilirubin level at 125 mg/kg coadministered with ritonavir measured on day 1; type: organism-based; parameters: dose 125 mg/kg; conditions: in vivo; outline: as §1
Serum [26] = test: Drug level in Gunn rat serum at 125 mg/kg coadministered with ritonavir measured on day 1; type: ADME, organism-based; parameters: dose 125 mg/kg; conditions: in vivo; outline: as §1
[27] = AUC in dog at 5 mg/kg, po; type: ADME, organism-based, Canis lupus familiaris; parameters: dose 5 mg/kg, route oral; conditions: plasma; outline: as §3
Cathepsin D = Cathepsin D (Homo sapiens, UniProt P07339); test: Inhibition of cathepsin D
[28] = system: Human immunodeficiency virus 1; test: Antiviral activity against HIV1 bearing protease gene with P25 mutation infected in human MT4 cells after 5 days by MTT assay; type: functional, organism-based; conditions: Human immunodeficiency virus 1, MT4, 120 h
[29] = Protein binding in human plasma by equilibrium dialysis; type: ADME, cell-free; conditions: read-out: PB (converted)
Outline: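 Percentage bound in human plasma, determined by equilibrium dialysis.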

Sequence of Cytochrome P450 2C19 (P33261 whole entry): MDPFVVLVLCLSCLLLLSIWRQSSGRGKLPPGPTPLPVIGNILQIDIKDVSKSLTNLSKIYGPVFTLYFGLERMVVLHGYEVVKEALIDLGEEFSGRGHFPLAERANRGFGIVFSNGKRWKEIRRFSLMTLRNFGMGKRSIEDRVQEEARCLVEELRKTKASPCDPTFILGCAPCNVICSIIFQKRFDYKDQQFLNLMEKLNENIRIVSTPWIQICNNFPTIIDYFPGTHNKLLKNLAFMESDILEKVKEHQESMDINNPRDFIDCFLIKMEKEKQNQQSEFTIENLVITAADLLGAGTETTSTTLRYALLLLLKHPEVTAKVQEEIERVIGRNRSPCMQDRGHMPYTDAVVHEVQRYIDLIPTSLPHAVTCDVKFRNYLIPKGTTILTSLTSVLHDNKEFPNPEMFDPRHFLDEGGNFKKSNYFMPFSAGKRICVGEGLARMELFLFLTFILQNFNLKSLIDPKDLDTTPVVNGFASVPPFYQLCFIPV
Sequence of Cytochrome P450 2D6 (P10635 whole entry): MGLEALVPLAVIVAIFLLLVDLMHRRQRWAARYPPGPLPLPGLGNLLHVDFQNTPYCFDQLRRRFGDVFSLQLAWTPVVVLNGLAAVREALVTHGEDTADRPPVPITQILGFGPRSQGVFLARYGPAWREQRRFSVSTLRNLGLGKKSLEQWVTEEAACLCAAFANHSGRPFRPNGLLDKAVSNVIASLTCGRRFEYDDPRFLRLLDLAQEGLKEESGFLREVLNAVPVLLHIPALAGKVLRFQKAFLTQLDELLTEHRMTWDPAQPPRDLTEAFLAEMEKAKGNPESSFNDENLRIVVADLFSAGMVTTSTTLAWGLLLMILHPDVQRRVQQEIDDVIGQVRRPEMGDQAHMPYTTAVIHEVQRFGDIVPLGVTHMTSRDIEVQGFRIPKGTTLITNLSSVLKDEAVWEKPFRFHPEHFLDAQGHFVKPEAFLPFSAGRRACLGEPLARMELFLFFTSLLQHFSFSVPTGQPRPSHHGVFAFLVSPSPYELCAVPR
Sequence of Cytochrome P450 3A4 (P08684 whole entry): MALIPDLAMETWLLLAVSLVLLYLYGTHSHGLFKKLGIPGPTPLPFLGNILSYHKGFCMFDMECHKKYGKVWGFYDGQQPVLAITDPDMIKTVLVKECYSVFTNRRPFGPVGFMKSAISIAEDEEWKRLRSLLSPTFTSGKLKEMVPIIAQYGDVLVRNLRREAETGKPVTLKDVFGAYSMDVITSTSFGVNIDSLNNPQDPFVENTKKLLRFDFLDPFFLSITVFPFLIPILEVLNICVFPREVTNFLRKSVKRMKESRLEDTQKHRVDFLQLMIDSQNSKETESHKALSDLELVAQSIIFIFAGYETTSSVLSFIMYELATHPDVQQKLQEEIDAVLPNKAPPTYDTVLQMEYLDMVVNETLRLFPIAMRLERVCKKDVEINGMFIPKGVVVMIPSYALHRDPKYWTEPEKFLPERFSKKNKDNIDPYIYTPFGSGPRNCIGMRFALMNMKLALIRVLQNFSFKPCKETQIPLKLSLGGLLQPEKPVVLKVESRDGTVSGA
Sequence of Cytochrome P450 2C9 (P11712 whole entry): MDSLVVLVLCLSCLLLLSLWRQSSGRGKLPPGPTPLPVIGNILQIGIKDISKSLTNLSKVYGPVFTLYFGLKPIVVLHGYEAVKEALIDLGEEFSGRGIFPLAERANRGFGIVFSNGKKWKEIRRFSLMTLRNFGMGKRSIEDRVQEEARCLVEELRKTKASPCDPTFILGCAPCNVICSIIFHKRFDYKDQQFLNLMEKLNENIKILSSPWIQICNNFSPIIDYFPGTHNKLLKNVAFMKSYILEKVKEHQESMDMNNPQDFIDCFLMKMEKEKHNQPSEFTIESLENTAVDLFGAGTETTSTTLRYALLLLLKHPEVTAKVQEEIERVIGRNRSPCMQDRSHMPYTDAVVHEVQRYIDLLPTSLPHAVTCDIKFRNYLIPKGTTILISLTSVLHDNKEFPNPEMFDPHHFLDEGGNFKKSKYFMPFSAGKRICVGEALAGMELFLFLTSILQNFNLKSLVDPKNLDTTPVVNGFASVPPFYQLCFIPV
Sequence of Cathepsin D (P07339 65-162 limits assumed): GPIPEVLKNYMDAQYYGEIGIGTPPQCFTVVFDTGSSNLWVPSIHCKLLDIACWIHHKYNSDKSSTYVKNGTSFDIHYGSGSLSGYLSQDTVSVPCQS
Sequence of Cathepsin D (P07339 169-412 limits assumed): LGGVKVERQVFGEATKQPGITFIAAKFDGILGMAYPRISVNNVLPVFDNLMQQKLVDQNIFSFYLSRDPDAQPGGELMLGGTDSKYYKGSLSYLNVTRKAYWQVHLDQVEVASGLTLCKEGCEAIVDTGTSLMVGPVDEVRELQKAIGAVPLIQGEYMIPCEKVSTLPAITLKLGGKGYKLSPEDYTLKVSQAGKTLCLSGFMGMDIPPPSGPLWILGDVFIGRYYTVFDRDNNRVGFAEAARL

SMILES: COC(=O)N[C@H](C(=O)NN(Cc1ccc(-c2ccccn2)cc1)C[C@H](O)[C@H](Cc1ccccc1)NC(=O)[C@@H](N1CCN(Cc2cccc(C)n2)C1=O)C(C)(C)C)C(C)(C)C
- Drug uptake (Serum [1]): 8.88 µg/mL
- EC50 [2]: 17 nM
- EC50 [3]: 2 nM
- Ratio EC50 [4]: 9
- Activity (Rattus norvegicus [5]): 0.685 mg/dL
- EC50 [6]: 30 nM
- Drug uptake (Serum [7]): 8.87 µg/mL
- Activity (Rattus norvegicus [8]): Toxic
- Activity (Rattus norvegicus [9]): 0.536 mg/dL

SMILES: COC(=O)N[C@H](C(=O)N[C@H](Cc1ccc(-c2ccccn2)cc1)C[C@H](O)[C@H](Cc1ccccc1)NC(=O)[C@@H](N1CCN(Cc2cccc(C(C)(C)O)n2)C1=O)C(C)(C)C)C(C)(C)C
- AUC [10]: 6720 ng·h/mL
- concentration at 12 h [11]: 58 ng/mL
- IC50 (Cytochrome P450 2C19): > 5000 nM
- EC50 [2]: 10 nM
- EC50 [3]: 3 nM
- Cmax [12]: 2220 ng/mL
- IC50 (Cytochrome P450 1A2): > 5000 nM
- Ki (Cytochrome P450 3A4): 66 nM
- clearance [13]: 22.5 mL/min/kg
- IC50 (Cytochrome P450 2C9): > 5000 nM
- AUC [14]: 10600 ng·h/mL
- half-life [15]: 30 min
- Cmax [16]: 2560 ng/mL
- Ki [17]: 200000 nM
- Cmax [18]: 40 ng/mL
- bioavailability [19]: 4.9%
- IC50 (Cytochrome P450 2D6): > 5000 nM
- AUC [20]: 12900 ng·h/mL
- AUC [21]: 180 ng·h/mL
- EC50 [22]: 25 nM
- solubility [23]: 11.3 µg/mL (≈ 13.1 µM)
- concentration at 12 h [24]: 13 ng/mL
- Ki (Renin): > 20000 nM
- Activity (Rattus norvegicus [25]): 0.125 mg/dL
- EC50 [6]: 19 nM
- Drug uptake (Serum [26]): 9.37 µg/mL
- AUC [27]: 20 ng·h/mL
- Ki (Cathepsin D): 540 nM
- EC50 [28]: 45 nM
- fraction unbound [29]: 0.018
